Measurements: PubChem BioAssay
Active and inactive are the calls of the source.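 How the source made its calls, unless noted: active means viability loss from added drug above about 55%, and viability with drug at most 40%, in both replicates (limit read from the data, passing the limit was not always enough); inconclusive means both conditions met in only one replicate; inactive means neither replicate meets both conditions.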

Tests used:
[1] = reducers of endogenous Her2 protein level, primary screen, SKBR3 breast tumor cells, AlphaScreen, ATP viability (AID 461;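 active means Her2 level under about 52% in both replicate screens, with viability over 70% of control, limit read from the data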;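 on Her2 level: lower value means less Her2 protein in the cells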;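 on viability: percent of carrier control wells set as 100% viability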); details: 18-24 h, measured here: SKBR3 viability, ATP luminescence, at 10 µM
[2] = target: Receptor tyrosine-protein kinase erbB-2 (Homo sapiens) (UniProt P04626); assay: as above; details: 18-24 h, at 10 µM, stronger effect = lower value
Sequence of Receptor tyrosine-protein kinase erbB-2 (Homo sapiens) (P04626 whole entry, looked up): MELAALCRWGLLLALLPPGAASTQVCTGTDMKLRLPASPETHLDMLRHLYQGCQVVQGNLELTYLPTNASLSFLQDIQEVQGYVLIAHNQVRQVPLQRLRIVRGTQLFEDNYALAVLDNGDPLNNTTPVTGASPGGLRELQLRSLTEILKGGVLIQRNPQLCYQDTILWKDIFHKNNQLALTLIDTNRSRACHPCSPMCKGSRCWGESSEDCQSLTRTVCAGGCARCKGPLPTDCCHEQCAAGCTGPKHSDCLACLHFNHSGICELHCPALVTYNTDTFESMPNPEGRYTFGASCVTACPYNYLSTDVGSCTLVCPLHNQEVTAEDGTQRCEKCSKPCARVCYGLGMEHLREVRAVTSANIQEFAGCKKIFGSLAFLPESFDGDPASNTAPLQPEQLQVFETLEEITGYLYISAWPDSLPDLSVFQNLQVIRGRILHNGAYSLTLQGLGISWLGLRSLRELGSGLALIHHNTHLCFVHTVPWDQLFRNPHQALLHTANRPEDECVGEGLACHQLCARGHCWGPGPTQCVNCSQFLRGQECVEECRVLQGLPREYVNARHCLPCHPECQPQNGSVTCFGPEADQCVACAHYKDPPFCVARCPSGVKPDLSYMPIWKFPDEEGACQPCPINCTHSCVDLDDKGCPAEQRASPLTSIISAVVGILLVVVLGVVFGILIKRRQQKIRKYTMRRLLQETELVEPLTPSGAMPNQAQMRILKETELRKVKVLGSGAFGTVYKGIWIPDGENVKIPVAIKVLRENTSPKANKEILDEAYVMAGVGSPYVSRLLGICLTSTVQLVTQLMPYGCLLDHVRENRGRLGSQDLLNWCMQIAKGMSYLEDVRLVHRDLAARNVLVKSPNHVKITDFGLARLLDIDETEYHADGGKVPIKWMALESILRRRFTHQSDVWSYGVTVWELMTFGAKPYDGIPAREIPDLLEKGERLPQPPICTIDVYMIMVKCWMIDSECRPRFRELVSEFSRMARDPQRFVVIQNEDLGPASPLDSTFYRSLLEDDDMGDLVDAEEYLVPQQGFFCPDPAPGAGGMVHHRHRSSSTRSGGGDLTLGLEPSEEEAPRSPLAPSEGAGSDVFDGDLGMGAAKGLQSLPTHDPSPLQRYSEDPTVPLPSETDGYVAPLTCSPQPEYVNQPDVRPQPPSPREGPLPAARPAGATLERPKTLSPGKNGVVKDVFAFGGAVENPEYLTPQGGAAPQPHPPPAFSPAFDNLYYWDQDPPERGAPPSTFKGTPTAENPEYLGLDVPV

[3] = SK-BR-3 cell growth inhibitors, pilot screen, 24 h, human (AID 572;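 active means viability at or below 10% of carrier control in both of two separate runs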;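 further: compound exposure lasted between 18 and 24 h rather than exactly 24 h; 100% = carrier-treated control wells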); details: SK-BR-3 viability, CellTiter-Glo luminescence, at 10 µM, stronger effect = lower value
[4] = HUVEC growth inhibition – cell-based, human, primary screen (AID 575;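 active means viability at or below 30% in both replicate assays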;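 further: 100% = median of untreated cell wells with 0.1% DMSO on each plate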); details: HUVEC proliferation, CellTiter-Glo luminescence, 72 h; at 10 µM; stronger effect = lower value
Procedure, shortened: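 Test system: primary human umbilical vein endothelial cells; medium: endothelial basal medium with 2% FBS plus growth supplements; dosing: 10 µM compound only; times: 72 h treatment at 37 °C; signal: CTG luminescence; read-out: % viability relative to median vehicle-well signal on each plate; control set: vehicle and MePR control wells; plate: 384-well, collagen-coated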

[5] = growth inhibitors of H69AR lung tumor, primary screen, human, duplicate replicates (AID 580;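 active means viability at or under a set limit in both replicates, limit being median viability minus 3 SD, cut at about 48% in these data, passing the limit was not always enough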;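 further: 100% = mean luminescence of untreated wells and 0% = no signal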); details: H69AR lung tumor cells viability, ATP luminescence, 72 h; at 10 µM; stronger effect = lower value
[6] = reversal of MRP1-mediated doxorubicin resistance, pilot screen, H69AR cells, doxorubicin co-treatment (AID 601); details: CellTiter-Glo, 72 h, at 10 µM; for differential viability (reversal): stronger effect = higher value
[7] = 384-well plate pilot, post-Golgi transport modulator project, inhibition of yeast transport mutant growth (AID 636; in the data active means inhibition above about 31%); details: absorbance 615 nm, about 18 h, stronger effect = higher value
[8] = growth suppression of yeast trafficking mutant, preliminary HTS, modulators of trafficking downstream of Golgi apparatus project, 1536-format plate, OD 615 nm (AID 637; in the data active means inhibition above about 30%); details: yeast transport mutant growth, absorbance 615 nm, 18 h; stronger effect = higher value
[9] = H69AR cells + 2 uM doxorubicin, measured here: viability with 2 uM doxorubicin, stronger effect = lower value
[10] = H69AR cells, compound alone cytotoxicity

| SMILES | viability [1] | Her2 level [2] | viability [3] | viability [4] | viability [5] | differential viability (reversal) ([6]; H69AR cells + 2 uM doxorubicin) | viability [6, 9] | viability [6, 10] | inhibition [7] | inhibition [8] |
| --- | --- | --- | --- | --- | --- | --- | --- | --- | --- | --- |
| O=C1CC(c2ccc(F)c(Br)c2)C2=C(CCCC2=O)N1 (stereo not given) | 102% | 85.5% (inactive) | 102% (inactive) | 84.6% (inactive) | 102% (inactive) | 5.7% (inactive) | 96.1% | 102% | -3.95% (inactive) | -4.67% (inactive) |
| Nc1nc(-n2cnnc2)nn1-c1ccccc1 | 92% | 116% (inactive) | 92% (inactive) | 85.6% (inactive) | 101% (inactive) | 11.4% (inactive) | 89.9% | 101% | 0.13% (inactive) | -8.5% (inactive) |
| COc1ccccc1NC(=O)C1CC(=O)N(c2ccc(F)cc2)C1 (stereo not given) | 99% | 144% (inactive) | 99% (inactive) | 109% (inactive) | 97.3% (inactive) | 8.91% (inactive) | 88.4% | 97.3% | 0.53% (inactive) | 19.2% (inactive) |
| Cc1cc(C)n(-c2nc3nonc3nc2-n2nc(C)cc2C)n1 | 91.5% | 83% (inactive) | 91.5% (inactive) | 83.3% (inactive) | 105% (inactive) | 14.7% (inactive) | 90.3% | 105% | -2.5% (inactive) | -3.17% (inactive) |
| Cn1c(=O)c2c(nc(NCCCO)n2C/C=C/c2ccccc2)n(C)c1=O | 73.5% | 70.5% (inactive) | 73.5% (inactive) | 85.7% (inactive) | 83.2% (inactive) | -14.8% (inactive) | 98% | 83.2% | -4.08% (inactive) | -0.17% (inactive) |
| c1ccc2nc(-c3nc4ccccc4[nH]3)ccc2c1 | 104% | 74% (inactive) | 104% (inactive) | 55.2% (inactive) | 66.6% (inactive) | -3.97% (inactive) | 70.6% | 66.6% | 0% (inactive) | -1.64% (inactive) |
| O=C(NCc1ccc(F)cc1)C1CCN(C(=O)NCc2ccccc2)CC1 | 115% | 110% (inactive) | 115% (inactive) | 89.8% (inactive) | 101% (inactive) | 6.81% (inactive) | 93.8% | 101% | -3.38% (inactive) | -7.17% (inactive) |
| O=C(NCc1ccco1)C(c1ccco1)N(C(=O)Cn1nnc2ccccc21)c1ccc2c(c1)CCC2 (stereo not given) | 95.5% | 92.5% (inactive) | 95.5% (inactive) | 89.7% (inactive) | 99.8% (inactive) | 8.6% (inactive) | 91.2% | 99.8% | -2.8% (inactive) | -5.97% (inactive) |
| Cc1ccc(-c2nnn(CC(=O)N(Cc3ccco3)C(C(=O)NC(C)(C)C)c3cccs3)n2)o1 (stereo not given) | 119% | 81% (inactive) | 119% (inactive) | 89.1% (inactive) | 95.9% (inactive) | 6.13% (inactive) | 89.8% | 95.9% | 0.4% (inactive) | -4.1% (inactive) |
| O=S(=O)(NCc1ccco1)c1cccc2cccnc12 | 105% | 93.5% (inactive) | 105% (inactive) | 89.7% (inactive) | 79% (inactive) | -9.52% (inactive) | 88.5% | 79% | -1.18% (inactive) | -1.45% (inactive) |
| c1ccc(CNc2ccc3c(c2)ncn3C2CCCCC2)nc1 | 97% | 107% (inactive) | 97% (inactive) | 96% (inactive) | 96.8% (inactive) | 2.95% (inactive) | 93.8% | 96.8% | -1.05% (inactive) | -2.73% (inactive) |
| O=C(COc1ccccc1)NCC(c1cccs1)N1CCOCC1 (stereo not given) | 84% | 126% (inactive) | 84% (inactive) | 91.7% (inactive) | 97.7% (inactive) | 14.4% (inactive) | 83.4% | 97.7% | 1.2% (inactive) | -4.29% (inactive) |
| COc1cccc(-n2c(SC3CCOC3=O)nc3ccccc3c2=O)c1 (stereo not given) | 94.5% | 99.5% (inactive) | 94.5% (inactive) | 88.2% (inactive) | 94.4% (inactive) | 10.5% (inactive) | 83.8% | 94.4% | -5.2% (inactive) | -6.03% (inactive) |
| CCOC(=O)N1CCN(C(=O)c2ccc3nc4cc(Cl)ccc4c(=O)n3c2)CC1 | 91% | 95% (inactive) | 91% (inactive) | 96% (inactive) | 91.1% (inactive) | 2.21% (inactive) | 88.8% | 91.1% | -3.07% (inactive) | 2.1% (inactive) |
| CC1(C)CC(=O)c2cnc(NCc3ccco3)nc2C1 | 99% | 107% (inactive) | 99% (inactive) | 114% (inactive) | 96.2% (inactive) | 11% (inactive) | 85.2% | 96.2% | -10.4% (inactive) | -8.83% (inactive) |
| CCCCCCC1/C(=N/O)CCC1C(=O)OC (stereo not given) | 108% | 95.5% (inactive) | 108% (inactive) | 109% (inactive) | 83.2% (inactive) | -1.02% (inactive) | 84.2% | 83.2% | -8.44% (inactive) | -5.71% (inactive) |
| CCOC(=O)c1c(C)oc2ccc(O)c(CN3CCCCC3)c12 | 87.5% | 79.5% (inactive) | 87.5% (inactive) | 90.2% (inactive) | 86.9% (inactive) | -3.83% (inactive) | 90.7% | 86.9% | -1.84% (inactive) | 2.22% (inactive) |
| CCSc1nncn1/N=C/c1ccc(OC)c(OC)c1 | 84% | 124% (inactive) | 84% (inactive) | 91.8% (inactive) | 91.6% (inactive) | -3.4% (inactive) | 95% | 91.6% | -0.9% (inactive) | -7.5% (inactive) |
| Cc1ccc(-n2c(=O)c(C#N)cc3c(=O)n4ccccc4nc32)cc1 | 100% | 84.5% (inactive) | 100% (inactive) | 62.1% (inactive) | 97% (inactive) | 7.35% (inactive) | 89.6% | 97% | -4.59% (inactive) | 2.06% (inactive) |
| Cc1ccc(C)c2[nH]c(=O)c(CN(CCN3CCCC3)C(=O)Nc3cccc(Cl)c3)cc12 | 87% | 84% (inactive) | 87% (inactive) | 15.6% (active) | 26.6% (active) | -6.23% (inactive) | 32.8% | 26.6% | -8.22% (inactive) | -0.32% (inactive) |
| CCCCN(C)C(=O)CS(=O)(=O)Cc1nc(-c2cccc(OC)c2)oc1C | 94% | 114% (inactive) | 94% (inactive) | 94.8% (inactive) | 99.9% (inactive) | 15.6% (inactive) | 84.2% | 99.9% | -4.4% (inactive) | 3.11% (inactive) |
| CCOc1ccccc1C1CC(=O)NC(SCC)=C1C#N (stereo not given) | 85.5% | 89% (inactive) | 85.5% (inactive) | 109% (inactive) | 97% (inactive) | 7.42% (inactive) | 89.6% | 97% | -6.08% (inactive) | -2.17% (inactive) |
| CCOC(=O)N1CCN(c2c(N3CCc4ccccc4C3)c(=O)c2=O)CC1 | 87% | 86% (inactive) | 87% (inactive) | 99.9% (inactive) | 91.7% (inactive) | 6.33% (inactive) | 85.4% | 91.7% | -2% (inactive) | -3.11% (inactive) |
| O=C1c2ccccc2C(=O)N1CNc1ccccc1 | 96.5% | 93.5% (inactive) | 96.5% (inactive) | 108% (inactive) | 101% (inactive) | -17.7% (inactive) | 118% | 101% | -5.2% (inactive) | -1.15% (inactive) |
| Cc1cc(C)n(-c2nc3c(c(=O)n(Cc4ccc(Cl)c(Cl)c4)c(=O)n3C)n2C)n1 | 103% | 99% (inactive) | 103% (inactive) | 93% (inactive) | 95.6% (inactive) | 5.92% (inactive) | 89.6% | 95.6% | -1.69% (inactive) | -3.65% (inactive) |
| CCNC(=O)C1CC(=O)N(Cc2ccc3c(c2)OCO3)C(=Nc2ccc(F)cc2)S1 (stereo not given) | 124% | 112% (inactive) | 124% (inactive) | 85.6% (inactive) | 82.6% (inactive) | -5.16% (inactive) | 87.8% | 82.6% | -6.58% (inactive) | -6.98% (inactive) |
| Cc1cc(=O)n2nc(-c3ccccc3)sc2n1 | 101% | 92.5% (inactive) | 101% (inactive) | 97.2% (inactive) | 92.3% (inactive) | 4.42% (inactive) | 87.8% | 92.3% | -3.73% (inactive) | 1.11% (inactive) |
| CCN(CC)CCN1C(=O)C(O)=C(C(=O)c2cccs2)C1c1ccccn1 (stereo not given) | 86% | 82% (inactive) | 86% (inactive) | 100% (inactive) | 98% (inactive) | 18.6% (inactive) | 79.5% | 98% | -4.86% (inactive) | -1.59% (inactive) |
| CC(C)CSc1nc2ccccc2n1CC(N)=O | 89.5% | 96% (inactive) | 89.5% (inactive) | 87.6% (inactive) | 93.4% (inactive) | 0.185% (inactive) | 93.2% | 93.4% | -0.38% (inactive) | 0.67% (inactive) |
